Experimental data reported in ChEMBL document CHEMBL4715736, “Identification of anticancer agents based on the thieno[2,3-b]pyridine and 1H-pyrazole molecular scaffolds” (2016).

Experiments:
Assay type in all cases: functional
Details in all cases: read-out: Activity
CCRF-CEM = test: Growth inhibition of human CCRF-CEM cells assessed as cell growth at 10 uM incubated for 48 hrs by sulforhodamine B assay relative to control
Summary of the method: (§1)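 NCI Developmental Therapeutics Program NCI60 panel. Compounds that were active in the 10 µM one-dose screen went on to dose–response testing. Growth at each concentration is expressed relative to untreated control (100%). GI50 (concentration giving 50% of maximal inhibition of proliferation) and TGI (concentration giving total growth inhibition) were derived from the curves.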

HL-60(TB) = test: Growth inhibition of human HL-60(TB) cells assessed as cell growth at 10 uM incubated for 48 hrs by sulforhodamine B assay relative to control
Summary of the method: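 Screened by the NCI Developmental Therapeutics Program on its panel of 60 human tumour cell lines. Compounds were first tested at a single 10 µM dose, and compounds active there went to dose-response curves. Growth is expressed relative to untreated control (100%). GI50 (50% of maximal proliferation inhibition) and TGI (total growth inhibition) were derived from the dose-response data.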

K562 = test: Growth inhibition of human K562 cells assessed as cell growth at 10 uM incubated for 48 hrs by sulforhodamine B assay relative to control
Summary of the method: (§2)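 Submitted to the NCI Developmental Therapeutics Program for the NCI60 human tumour cell line panel. First screen at a single 10 µM concentration. Read-out is growth relative to untreated control cells set at 100%.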

RPMI-8226 = test: Growth inhibition of human RPMI-8226 cells assessed as cell growth at 10 uM incubated for 48 hrs by sulforhodamine B assay relative to control
Summary of the method: (§3)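 Run by the NCI Developmental Therapeutics Program as part of its 60-line human tumour panel. Each compound tested at a single 10 µM dose. Growth expressed as % relative to untreated control cells (100%).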

A549 = test: Growth inhibition of human A549/ATCC cells assessed as cell growth at 10 uM incubated for 48 hrs by sulforhodamine B assay relative to control; summary of the method: as §1
HOP-92 = test: Growth inhibition of human HOP-92 cells assessed as cell growth at 10 uM incubated for 48 hrs by sulforhodamine B assay relative to control; summary of the method: as §2
NCI-H23 = test: Growth inhibition of human NCI-H23 cells assessed as cell growth at 10 uM incubated for 48 hrs by sulforhodamine B assay relative to control; summary of the method: as §2
NCI-H322M = test: Growth inhibition of human NCI-H322M cells assessed as cell growth at 10 uM incubated for 48 hrs by sulforhodamine B assay relative to control; summary of the method: as §2
COLO 205 = test: Growth inhibition of human COLO 205 cells assessed as cell growth at 10 uM incubated for 48 hrs by sulforhodamine B assay relative to control; summary of the method: as §1
HCC 2998 = test: Growth inhibition of human HCC 2998 cells assessed as cell growth at 10 uM incubated for 48 hrs by sulforhodamine B assay relative to control; summary of the method: as §1
SW-620 = test: Growth inhibition of human SW-620 cells assessed as cell growth at 10 uM incubated for 48 hrs by sulforhodamine B assay relative to control; summary of the method: as §3
SF-268 = test: Growth inhibition of human SF-268 cells assessed as cell growth at 10 uM incubated for 48 hrs by sulforhodamine B assay relative to control; summary of the method: as §3
SF-295 = test: Growth inhibition of human SF-295 cells assessed as cell growth at 10 uM incubated for 48 hrs by sulforhodamine B assay relative to control; summary of the method: as §3
SF-539 = test: Growth inhibition of human SF-539 cells assessed as cell growth at 10 uM incubated for 48 hrs by sulforhodamine B assay relative to control; summary of the method: as §3
U-251 = test: Growth inhibition of human U-251 cells assessed as cell growth at 10 uM incubated for 48 hrs by sulforhodamine B assay relative to control; summary of the method: as §3
LOX IMVI = test: Growth inhibition of human LOX IMVI cells assessed as cell growth at 10 uM incubated for 48 hrs by sulforhodamine B assay relative to control; summary of the method: as §2
MDA-MB-435 = test: Growth inhibition of human MDA-MB-435 cells assessed as cell growth at 10 uM incubated for 48 hrs by sulforhodamine B assay relative to control; summary of the method: as §2
SK-MEL-28 = test: Growth inhibition of human SK-MEL-28 cells assessed as cell growth at 10 uM incubated for 48 hrs by sulforhodamine B assay relative to control; summary of the method: as §3
UACC-62 = test: Growth inhibition of human UACC-62 cells assessed as cell growth at 10 uM incubated for 48 hrs by sulforhodamine B assay relative to control; summary of the method: as §3
IGROV-1 = test: Growth inhibition of human IGROV-1 cells assessed as cell growth at 10 uM incubated for 48 hrs by sulforhodamine B assay relative to control; summary of the method: as §2
OVCAR-3 = test: Growth inhibition of human OVCAR-3 cells assessed as cell growth at 10 uM incubated for 48 hrs by sulforhodamine B assay relative to control; summary of the method: as §3
OVCAR-4 = test: Growth inhibition of human OVCAR-4 cells assessed as cell growth at 10 uM incubated for 48 hrs by sulforhodamine B assay relative to control; summary of the method: as §3
OVCAR-5 = test: Growth inhibition of human OVCAR-5 cells assessed as cell growth at 10 uM incubated for 48 hrs by sulforhodamine B assay relative to control; summary of the method: as §3
OVCAR-8 = test: Growth inhibition of human OVCAR-8 cells assessed as cell growth at 10 uM incubated for 48 hrs by sulforhodamine B assay relative to control; summary of the method: as §3
NCI/ADR-RES = test: Growth inhibition of human NCI/ADR-RES cells assessed as cell growth at 10 uM incubated for 48 hrs by sulforhodamine B assay relative to control; summary of the method: as §2
ACHN = test: Growth inhibition of human ACHN cells assessed as cell growth at 10 uM incubated for 48 hrs by sulforhodamine B assay relative to control
Summary of the method: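 NCI Developmental Therapeutics Program NCI60 human tumour cell line panel, one-dose primary screen with every compound at 10 µM. Growth is expressed as % of untreated control cells (100%).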

PC-3 = test: Growth inhibition of human PC-3 cells assessed as cell growth at 10 uM incubated for 48 hrs by sulforhodamine B assay relative to control; summary of the method: as §3
DU-145 = test: Growth inhibition of human DU-145 cells assessed as cell growth at 10 uM incubated for 48 hrs by sulforhodamine B assay relative to control; summary of the method: as §1
MCF7 = test: Growth inhibition of human MCF7 cells assessed as cell growth at 10 uM incubated for 48 hrs by sulforhodamine B assay relative to control; summary of the method: as §2
MDA-MB-231 = test: Growth inhibition of human MDA-MB-231 cells assessed as cell growth at 10 uM incubated for 48 hrs by sulforhodamine B assay relative to control; summary of the method: as §2
Hs-578T = test: Growth inhibition of human Hs-578T cells assessed as cell growth at 10 uM incubated for 48 hrs by sulforhodamine B assay relative to control; summary of the method: as §2
T47D = test: Growth inhibition of human T47D cells assessed as cell growth at 10 uM incubated for 48 hrs by sulforhodamine B assay relative to control; summary of the method: as §3
MDA-MB-468 = test: Growth inhibition of human MDA-MB-468 cells assessed as cell growth at 10 uM incubated for 48 hrs by sulforhodamine B assay relative to control; summary of the method: as §2

Structure (SMILES)	growth at 10 µM (CCRF-CEM)	growth at 10 µM (HL-60(TB))	growth at 10 µM (K562)	growth at 10 µM (RPMI-8226)	growth at 10 µM (A549)	growth at 10 µM (HOP-92)	growth at 10 µM (NCI-H23)	growth at 10 µM (NCI-H322M)	growth at 10 µM (COLO 205)	growth at 10 µM (HCC 2998)	growth at 10 µM (SW-620)	growth at 10 µM (SF-268)	growth at 10 µM (SF-295)	growth at 10 µM (SF-539)	growth at 10 µM (U-251)	growth at 10 µM (LOX IMVI)	growth at 10 µM (MDA-MB-435)	growth at 10 µM (SK-MEL-28)	growth at 10 µM (UACC-62)	growth at 10 µM (IGROV-1)	other results
Cc1cccc(NC(=O)c2sc3nc4c(cc3c2N)CN(Cc2ccccc2)CC4)c1	98.9%	108%	109%	101%	84.2%	100%	100%	103%	104%	104%	96.8%	103%	110%	79.9%	85.4%	95.8%	94.5%	103%	110%	102%	growth at 10 µM (OVCAR-3): 116%; growth at 10 µM (OVCAR-4): 105%; growth at 10 µM (OVCAR-5): 104%; growth at 10 µM (OVCAR-8): 98.2%; growth at 10 µM (NCI/ADR-RES): 101%; growth at 10 µM (ACHN): 102%; growth at 10 µM (PC-3): 98%; growth at 10 µM (DU-145): 89.3%; growth at 10 µM (MCF7): 95.9%; growth at 10 µM (MDA-MB-231): 113%; growth at 10 µM (Hs-578T): 94.6%; growth at 10 µM (T47D): 98.6%; growth at 10 µM (MDA-MB-468): 94.8%
CC1(C)CCc2cc(-c3ccn(S(=O)(=O)c4ccc(C(F)(F)F)cc4)n3)ccc2O1	82.8%	117%	76.8%	76.6%	79.8%	71.8%	83.1%	105%	108%	94.4%	90.2%	104%	87.3%	94.6%	89.1%	98.6%	96.6%	99.6%	83.5%	89.3%	growth at 10 µM (OVCAR-3): 104%; growth at 10 µM (OVCAR-4): 71.3%; growth at 10 µM (OVCAR-5): 95.7%; growth at 10 µM (OVCAR-8): 90.9%; growth at 10 µM (NCI/ADR-RES): 92.4%; growth at 10 µM (ACHN): 101%; growth at 10 µM (PC-3): 76.6%; growth at 10 µM (DU-145): 103%; growth at 10 µM (MCF7): 84.9%; growth at 10 µM (MDA-MB-231): 112%; growth at 10 µM (Hs-578T): 101%; growth at 10 µM (T47D): 63.9%; growth at 10 µM (MDA-MB-468): 64.2%
CC1(C)CCc2cc(-c3ccn(S(=O)(=O)c4ccccc4)n3)ccc2O1	65.6%	89.4%	10%	59.5%	77.6%	60%	75.5%	91.7%	96.1%	83.2%	71%	85.4%	81.4%	92.8%	72.3%	85.2%	79%	97.2%	73.3%	96.4%	growth at 10 µM (OVCAR-3): 81.4%; growth at 10 µM (OVCAR-4): 64.2%; growth at 10 µM (OVCAR-5): 89.7%; growth at 10 µM (OVCAR-8): 84.3%; growth at 10 µM (NCI/ADR-RES): 76%; growth at 10 µM (ACHN): 90.1%; growth at 10 µM (PC-3): 61.8%; growth at 10 µM (DU-145): 85.6%; growth at 10 µM (MCF7): 76.1%; growth at 10 µM (MDA-MB-231): 104%; growth at 10 µM (Hs-578T): 90.1%; growth at 10 µM (T47D): 50.5%; growth at 10 µM (MDA-MB-468): 54.6%
CC(C)N1CCc2nc3sc(C(=O)Nc4ccccc4)c(N)c3cc2C1	100%	98.4%	97.8%	98.2%	89.8%	55.6%	97.9%	108%	102%	110%	96.4%	113%	105%	93%	92.7%	102%	94%	108%	103%	100%	growth at 10 µM (OVCAR-3): 108%; growth at 10 µM (OVCAR-4): 105%; growth at 10 µM (OVCAR-5): 90.2%; growth at 10 µM (OVCAR-8): 95.9%; growth at 10 µM (NCI/ADR-RES): 100%; growth at 10 µM (ACHN): 100%; growth at 10 µM (PC-3): 81.9%; growth at 10 µM (DU-145): 110%; growth at 10 µM (MCF7): 94.7%; growth at 10 µM (MDA-MB-231): 95.2%; growth at 10 µM (Hs-578T): 100%; growth at 10 µM (T47D): 91.7%; growth at 10 µM (MDA-MB-468): 95.6%
